19 molecules from ChEMBL document CHEMBL2046304, “Antitumor agents 290. Design, synthesis, and biological evaluation of new LNCaP and PC-3 cytotoxic curcumin analogs conjugated with anti-androgens” (Bioorg Med Chem, 2012) can be followed below.

Data set [1] in a line: Drug localization in cytosol of androgen-independent human PC3 cells at 50 uM after 48 hrs by DAPI staining based fluorescence microscopy assay. Format: ADME, cell-based, PC-3.
Data set [2] deals with LNCaP. The data set is described as follows: Cytotoxicity against androgen-dependent human LNCAP cells after 72 hrs by SRB assay. Format: functional, cell-based. The essentials: (§1)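 SRB assay. Cells were seeded at 3-5 × 10^3 per well in RPMI-1640 with 10% FBS and exposed to a range of concentrations for 72 h; final DMSO was <0.5%. Cells were then fixed in cold 50% TCA for 30 min, stained with 0.04% SRB for 30 min, solubilized in 10 mM Tris base, and read at 515 nm. IC50 is 50% growth inhibition versus untreated control, by log-linear interpolation; mean ± SE of ≥3 independent experiments.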
(In general: The SRB assay estimates cell density from bound dye.)

Data set [3] has as its system LNCaP. The data set is described as follows: Antiproliferative activity against androgen-dependent human LNCAP cells after 72 hrs by SRB assay. Format: functional, cell-based. The essentials:
as §1

Data set [4] deals with PC-3. The data set is described as follows: Cytotoxicity against androgen-independent human PC3 cells after 72 hrs by SRB assay. In kind it is functional, cell-based. To be noted: PC-3, 72 h. Put shortly:
as §1

For data set [5], the system named is PC-3. The data set is described as follows: Inhibition of actin based pseudopodia formation in androgen-dependent human PC3 cells at 50 uM after 48 hrs by DAPI staining based fluorescence microscopy assay. Format: functional, cell-based. To be noted: in the assay text read “androgen-independent” for “androgen-dependent”. The essentials:
(§2)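 Cells in RPMI-1640 with 10% FBS were plated on chamber slides for 12 h, then exposed to compound or DMSO for 48 h at 37 °C. Cells were fixed in 4% paraformaldehyde in PBS, nuclei were stained with DAPI, and nuclear and pseudopodia morphology was examined by fluorescence microscopy.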

Data set [6] concerns LNCaP. Description: Inhibition of actin based pseudopodia formation in androgen-dependent human LNCAP cells at 50 uM after 48 hrs by DAPI staining based fluorescence microscopy assay. In kind it is functional, cell-based. Put shortly:
as §2

The subject of data set [7] is PC-3. The data set is described as follows: Induction of multinucleation in androgen-dependent human PC3 cells at 50 uM after 48 hrs by DAPI staining based fluorescence microscopy assay. In kind it is functional, cell-based. The following applies: in the assay text read “androgen-independent” for “androgen-dependent”. The essentials:
as §2

The test system of data set [8] is PC-3. The data set is described as follows: Antiproliferative activity against androgen-independent human PC3 cells after 72 hrs by SRB assay. In kind it is functional, cell-based. The essentials:
as §1

Data set [9] deals with LNCaP. The data set is described as follows: Inhibition of actin based pseudopodia formation in androgen-dependent human LNCAP cells at 100 uM after 48 hrs by DAPI staining based fluorescence microscopy assay. In kind it is functional, cell-based. The essentials:
(§3)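 Cells were plated in RPMI-1640 with 10% FBS in chamber slides for 12 h, then exposed to compound or DMSO vehicle for 48 h at 37 °C in 5% CO2. They were fixed with 4% paraformaldehyde in PBS, nuclei were stained with DAPI, and the slides were mounted. Pseudopodia and pseudopodia-like extensions were scored visually by fluorescence microscopy against untreated (DMSO) controls.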

The subject of data set [10] is PC-3. The data set is described as follows: Inhibition of actin based pseudopodia formation in androgen-dependent human PC3 cells at 100 uM after 48 hrs by DAPI staining based fluorescence microscopy assay. Format: functional, cell-based. The essentials:
as §3

The test system of data set [11] is PC-3. Description: Cytotoxicity against androgen-independent human PC3 cells at 100 uM within 48 hrs by SRB assay. Format: functional, cell-based.
The test system of data set [12] is PC-3. Description: Induction of multinucleation in androgen-dependent human PC3 cells at 40 uM after 48 hrs by DAPI staining based fluorescence microscopy assay. In kind it is functional, cell-based. To be noted: in the assay text read “androgen-independent” for “androgen-dependent”. Put shortly: as §2
Data set [13] has as its system LNCaP. Description: Inhibition of actin based pseudopodia formation in androgen-dependent human LNCAP cells at 40 uM after 48 hrs by DAPI staining based fluorescence microscopy assay. In kind it is functional, cell-based. The essentials:
as §2

Data set [14] deals with PC-3. Description: Inhibition of actin based pseudopodia formation in androgen-dependent human PC3 cells at 40 uM after 48 hrs by DAPI staining based fluorescence microscopy assay. Format: functional, cell-based. The following applies: in the assay text read “androgen-independent” for “androgen-dependent”. Put shortly: as §2
For data set [15], the system named is LNCaP. Description: Inhibition of actin based pseudopodia formation in androgen-dependent human LNCAP cells at 30 uM after 48 hrs by DAPI staining based fluorescence microscopy assay. Format: functional, cell-based. Put shortly:
as §2

In data set [16] the test system is PC-3. The data set is described as follows: Inhibition of actin based pseudopodia formation in androgen-dependent human PC3 cells at 30 uM after 48 hrs by DAPI staining based fluorescence microscopy assay. Format: functional, cell-based. To be noted: in the assay text read “androgen-independent” for “androgen-dependent”. Put shortly: as §2
The test system of data set [17] is PC-3. Description: Induction of nuclear enlargement in androgen-dependent human PC3 cells at 30 uM after 48 hrs by DAPI staining based fluorescence microscopy assay. In kind it is functional, cell-based. To be noted: in the assay text read “androgen-independent” for “androgen-dependent”. Put shortly:
as §2

Data set [18] is described as follows: Drug localization in nucleus of androgen-independent human PC3 cells at 30 uM after 48 hrs by DAPI staining based fluorescence microscopy assay. Format: ADME, cell-based. To be noted: pc-3, 48 h.
Data set [19] has as its system PC-3. The data set is described as follows: Induction of nuclear enlargement in androgen-dependent human PC3 cells at 40 uM after 48 hrs by DAPI staining based fluorescence microscopy assay. Format: functional, cell-based. To be noted: in the assay text read “androgen-independent” for “androgen-dependent”. The essentials:
as §2

The source made the active and inactive calls. The calls are words filed in the database; no cut-off is given here.

As for `COc1cc(/C=C/C(=O)/C=C(O)/C=C/c2ccc(OC(C)(C)C(=O)Nc3ccc(C#N)c(C(F)(F)F)c3)c(OC)c2)ccc1O`, the Drug uptake result in data set [1] was “Active”. The IC50 (as a rule, the point on the concentration scale where inhibition reaches its midpoint) in the data set with LNCaP [2] is 55 µM; in the data set on PC-3 [4] it was 48.1 µM. The Activity result in the data set on LNCaP [3] and with PC-3 [8] was “Dose-dependent effect” each time. Besides, the inhibition result in the data set on PC-3 [5] and in the data set with LNCaP [6] was “Active” throughout. Further, in the data set on PC-3 [7], the outcome was Active.
`COc1cc(/C=C/C(=O)/C=C(O)/C=C/c2ccc(OC(C)(C)C(=O)Nc3ccc([N+](=O)[O-])c(C(F)(F)F)c3)c(OC)c2)ccc1O`: the IC50 in the data set on LNCaP [2] and with PC-3 [4] was greater than 100 µM each time. Also, the Activity result in the data set on LNCaP [3] and in the data set on PC-3 [8] was “Dose-dependent effect” throughout.
Consider `COc1ccc(/C=C/C(=O)/C=C(O)/C=C/c2ccc(OCCCCCCCCCCC(=O)Nc3ccc(C#N)c(C(F)(F)F)c3)c(OC)c2)cc1OC`, for which the IC50 in the data set with LNCaP [2] and in the data set on PC-3 [4] was greater than 100 µM in each case.
Regarding `COc1ccc(/C=C/C(=O)/C(F)=C(O)/C=C/c2ccc(OC)c(OC)c2)cc1OC`, the IC50 was found to be 27.3 µM in the data set with LNCaP [2] and 17.7 µM in the data set with PC-3 [4].
On the same counts, the results for `COc1ccc(/C=C/C(=O)/C=C(O)/C=C/c2ccc(OCCCC(=O)Nc3ccc(C#N)c(C(F)(F)F)c3)c(OC)c2)cc1OC` are 96.3 µM and greater than 100 µM.
For `COc1ccc(/C=C/C(=O)C(F)(F)C(=O)/C=C/c2ccc(OC)c(OC)c2)cc1OC`, the IC50 in the data set on LNCaP [2] was 53.8 µM; with PC-3 [4], 44.3 µM.
`COc1ccc(/C=C/C(=O)/C=C(O)/C=C/c2ccc(OCC(C)(O)C(=O)Nc3ccc(C#N)c(C(F)(F)F)c3)c(OC)c2)cc1OC` (stereo not given): the IC50 in the data set with LNCaP [2] stood at 73 µM; in the data set with PC-3 [4], 100 µM. Moreover, the Activity result in the data set on LNCaP [3] and in the data set on PC-3 [8] was “Dose-dependent effect” throughout.
Turning to `COc1cc(/C=C/C(=O)/C=C(O)/C=C/c2ccc(OC(C)(C)C(=O)Nc3ccc(F)c(C(F)(F)F)c3)c(OC)c2)ccc1O`, the IC50 in the data set with LNCaP [2] amounted to 54.8 µM; with PC-3 [4], 52.1 µM. For the same molecule, the Activity result with LNCaP [3] and with PC-3 [8] was “Dose-dependent effect” each time.
On to `CC(O)(CS(=O)(=O)c1ccc(F)cc1)C(=O)Nc1ccc(C#N)c(C(F)(F)F)c1` (racemic) [BICALUTAMIDE], for which the inhibition entry with LNCaP [9] is “inactive”. Moreover, the 50% inhibitory concentration (IC50) with LNCaP [2] was determined as 74 µM; in the data set on PC-3 [4], 76.4 µM. In addition, the Activity result with LNCaP [3] and with PC-3 [8] was “Dose-dependent effect” each time. Also, the inhibition entry in the data set on PC-3 [10] was “Active”. Moreover, the result in the data set with PC-3 [11] was inactive.
`COc1ccc(/C=C/C(=O)/C=C(O)/C=C/c2ccc(OC)c(OC)c2)cc1OC` [DIMETHYLCURCUMIN]: the 50% inhibitory concentration (IC50) came out at 15.3 µM in the data set with LNCaP [2] and 23.7 µM with PC-3 [4].
As for `COc1ccc(/C=C/C(=O)/C=C(O)/C=C/c2ccc(OC(C)(C)C(=O)Nc3ccc(Cl)c(C(F)(F)F)c3)c(OC)c2)cc1OC`, the IC50 in the data set with LNCaP [2] and in the data set with PC-3 [4] was greater than 100 µM throughout. For the same molecule, the Activity entry in the data set on LNCaP [3] and with PC-3 [8] was “Dose-dependent effect” throughout.
Regarding `COc1ccc(/C=C/C(=O)/C=C(O)/C=C/c2ccc(OC(C)(C)C(=O)Nc3ccc(C#N)c(C(F)(F)F)c3)c(OC)c2)cc1OC`, the IC50 in the data set with LNCaP [2] and in the data set with PC-3 [4] was greater than 100 µM throughout. Also, the Activity entry in the data set on LNCaP [3] and in the data set with PC-3 [8] was “Dose-dependent effect” each time.
Regarding `COc1ccc(/C=C/C(=O)/C=C(O)/C=C/c2ccc(OCC(C)(O)C(=O)Nc3ccc([N+](=O)[O-])c(C(F)(F)F)c3)c(OC)c2)cc1OC` (stereo not given), the values for the IC50 with LNCaP [2] and with PC-3 [4] were 41.8 µM and 39.1 µM, respectively. The Activity result in the data set on LNCaP [3] and in the data set with PC-3 [8] was “Dose-dependent effect” in each case. Besides, the outcome with PC-3 [12] was Active. The inhibition result in the data set with LNCaP [13] and in the data set with PC-3 [14] was “Active” each time.
As to `COc1ccc(/C=C/C(=O)/C=C(O)/C=C/c2ccc(OC(C)(C)C(=O)Nc3ccc([N+](=O)[O-])c(C(F)(F)F)c3)c(OC)c2)cc1OC`, the IC50 in the data set with LNCaP [2] and in the data set on PC-3 [4] was greater than 100 µM in each case. The Activity result with LNCaP [3] and in the data set with PC-3 [8] was “Dose-dependent effect” each time.
Turning to `CC(C)C(=O)Nc1ccc([N+](=O)[O-])c(C(F)(F)F)c1` [FLUTAMIDE], the IC50 in the data set with LNCaP [2] is 81.8 µM; in the data set with PC-3 [4] it was 98.8 µM. Moreover, the Activity result with LNCaP [3] and in the data set with PC-3 [8] was “Dose-dependent effect” throughout. Further, the outcome in the data set on PC-3 [11] was inactive.
For the molecule `COc1cc(/C=C/C(=O)CC(=O)/C=C/c2ccc(O)c(OC)c2)ccc1O` [CURCUMIN], the inhibition result in the data set on LNCaP [15] and with PC-3 [16] was “Active” throughout. For the same molecule, the IC50 in the data set with LNCaP [2] is 36.4 µM; with PC-3 [4], 36 µM. For the same molecule, in the data set on PC-3 [17], the result was Active. Besides, in data set [18], the Drug uptake entry was “Active”.
Take `COc1cc(/C=C/C(O)=C/C(=O)/C=C/c2ccc(OC)c(OC)c2)ccc1O` [METHYLCURCUMIN]: the IC50 in the data set on LNCaP [2] came to 47 µM; in the data set with PC-3 [4] it was 33.1 µM. Further, the outcome in the data set with PC-3 [19] was Active. Further, the inhibition result in the data set on LNCaP [13] and with PC-3 [14] was “Active” in each case.
With `COc1cc(/C=C/C(=O)/C=C(O)/C=C/c2ccc(OC(C)(C)C(=O)Nc3ccc(Cl)c(C(F)(F)F)c3)c(OC)c2)ccc1O`, the IC50 with LNCaP [2] and in the data set on PC-3 [4] was greater than 100 µM in each case. Also, the Activity entry in the data set on LNCaP [3] and in the data set on PC-3 [8] was “Dose-dependent effect” throughout.
Turning to `COc1cc(/C=C/C(=O)/C=C(O)/C=C/c2ccc(OC(C)(C)C(=O)Nc3ccc(C)c(C(F)(F)F)c3)c(OC)c2)ccc1O`, the IC50 with LNCaP [2] and in the data set with PC-3 [4] was greater than 100 µM each time. The Activity entry in the data set with LNCaP [3] and in the data set on PC-3 [8] was “Dose-dependent effect” each time.
